From ChEMBL document CHEMBL3865831, “Cantharimide and Its Derivatives from the Blister Beetle Mylabris phalerata Palla” (J Nat Prod, 2016)

What was measured:
[1] = Cytotoxicity against human HepG2.2.15 cells after 72 hrs by MTT assay; assay type: functional, cell-based; conditions: HepG2 2.2.15, 72 h
How it was run: (§1)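 Cells were exposed to serial dilutions of compound from 1.00 to 100 μg/mL for 72 h. MTT (400 μg/mL) was then added for 4 h, replaced with DMSO, and absorbance was read at 540 nm. Cantharidin was the positive control.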

[2] = Cytotoxicity against human BGC823 cells measured after 72 hrs by MTT assay; assay type: functional, cell-based; conditions: BGC-823, 72 h; how it was run: as §1
[3] = Cytotoxicity against human HCT116 cells measured after 72 hrs by MTT assay; assay type: functional, cell-based; conditions: HCT-116, 72 h; how it was run: as §1
Hepatitis B virus [4] = experiment: Antiviral activity against Hepatitis B virus infected human HepG2.2.15 cells assessed as inhibition of HBeAg secretion measured after 96 hrs by ELISA; assay type: functional; conditions: HepG2.2.15, 96 h
How it was run: (§2)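 HepG2.2.15 cells, stably transfected with the HBV genome, were grown for 24 h in DMEM with 10% FBS, 100 μg/mL G418 and penicillin/streptomycin at 37 °C under 5% CO2. Compounds diluted in culture medium were then added for 96 h. HBeAg or HBsAg in the collected medium was measured by ELISA. Adefovir dipivoxil was the positive control. Data are mean ± SD, n = 3.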

[5] = Selectivity index, ratio of CC50 for human HepG2.2.15 cells to IC50 for inhibition of HBeAg secretion in Hepatitis B virus infected human HepG2.2.15 cells; assay type: functional
How it was run: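 SI is CC50 in HepG2.2.15 cells divided by IC50 for HBeAg inhibition, the latter measured by ELISA of medium after 96 h of compound treatment. Values are from triplicate determinations.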

[6] = Toxicity against human HepG2.2.15 cells infected with HBV after 72 hrs by MTT assay; assay type: cell-based, HepG2 2.2.15; how it was run: as §1
Hepatitis B virus [7] = experiment: Antiviral activity against Hepatitis B virus infected human HepG2.2.15 cells assessed as inhibition of HBsAg secretion measured after 96 hrs by ELISA; assay type: functional; conditions: HepG2.2.15, 96 h; how it was run: as §2

Row | IC50 (Hepatitis B virus [4]) [µM] | IC50 (Hepatitis B virus [7]) [µM] | Compound | IC50 [1] [µM] | IC50 [2] [µM] | IC50 [3] [µM] | Ratio CC50/IC50 [5] | CC50 at 72 h [6] [µM]
1 |  |  | CNC(=O)CCCN1C(=O)[C@H]2[C@@H]3CC[C@@H](O3)[C@@]2(C)C1=O | > 10 | > 10 | > 10 |  | 
2 |  |  | C[C@@]12C(=O)N(CCCO)C(=O)[C@]1(CO)[C@H]1CC[C@@H]2O1 | > 10 | > 10 | > 10 |  | 
3 |  |  | C[C@@]12C(=O)N(CCC(N)=O)C(=O)[C@]1(C)[C@H]1CC[C@@H]2O1 | > 10 | > 10 | > 10 |  | 
4 | 42 | > 260 | C[C@@]12C(=O)NC(=O)[C@]1(C)[C@H]1CC[C@@H]2O1 | > 10 | > 10 | > 10 | 6.7 | 280
5 |  |  | CC(=O)CN1C(=O)[C@@]2(C)[C@@H]3CC[C@@H](O3)[C@@]2(C)C1=O | > 10 | > 10 | > 10 |  | 
6 |  |  | CN1C(=O)[C@@]2(C)[C@@H]3CC[C@@H](O3)[C@@]2(CO)C1=O | > 10 | > 10 | > 10 |  | 
7 | 62 | > 210 | C[C@@]12C(=O)N(CCO)C(=O)[C@]1(C)[C@H]1CC[C@@H]2O1 | > 10 | > 10 | > 10 |  | > 420
8 | 290 | 270 | CC(C)(C)C(=O)OCOP(=O)(COCCn1cnc2c(N)ncnc21)OCOC(=O)C(C)(C)C [ADEFOVIR DIPIVOXIL] |  |  |  |  | > 400
9 |  |  | C[C@]12C(=O)N(CC(N)=O)C(=O)[C@H]1[C@@H]1CC[C@H]2O1 | > 10 | > 10 | > 10 |  | 
10 |  |  | C[C@@]12C(=O)N(CC(N)=O)C(=O)[C@]1(C)[C@H]1CC[C@@H]2O1 | > 10 | > 10 | > 10 |  | 
11 |  |  | C[C@]12C(=O)NC(=O)[C@H]1[C@@H]1CC[C@H]2O1 | > 10 | > 10 | > 10 |  | 
12 |  |  | C[C@@]12C(=O)N(CCCN3C(=O)[C@@]4(C)[C@@H]5CC[C@@H](O5)[C@@]4(C)C3=O)C(=O)[C@]1(C)[C@H]1CC[C@@H]2O1 | > 10 | > 10 | > 10 |  | 
13 |  |  | C[C@@]12C(=O)NC(=O)[C@]1(CO)[C@H]1CC[C@@H]2O1 | > 10 | > 10 | > 10 |  | 
14 | 19 | > 110 | C[C@@]12C(=O)N(CCCCN3C(=O)[C@@]4(C)[C@@H]5CC[C@@H](O5)[C@@]4(C)C3=O)C(=O)[C@]1(C)[C@H]1CC[C@@H]2O1 | > 10 | > 10 | > 10 |  | > 220
15 | 58 | > 160 | C[C@@]12C(=O)N(CCc3ccc(O)cc3)C(=O)[C@]1(C)[C@H]1CC[C@@H]2O1 | > 10 | > 10 | > 10 |  | > 320
16 |  |  | C[C@]12C(=O)N(CCCO)C(=O)[C@H]1[C@@H]1CC[C@H]2O1 | > 10 | > 10 | > 10 |  | 
17 |  |  | C[C@@]12C(=O)N(CCO)C(=O)[C@]1(CO)[C@H]1CC[C@@H]2O1 | > 10 | > 10 | > 10 |  | 
18 |  |  | C[C@@]12C(=O)N(CCCO)C(=O)[C@]1(C)[C@H]1CC[C@@H]2O1 | > 10 | > 10 | > 10 |  | 
19 |  |  | CNC(=O)CCCN1C(=O)[C@@]2(C)[C@@H]3CC[C@@H](O3)[C@@]2(C)C1=O | > 10 | > 10 | > 10 |  | 
